According to ChEMBL document CHEMBL1255395, “Laninamivir prodrug CS-8958, a long-acting neuraminidase inhibitor, shows superior anti-influenza virus activity after a single administration” (Antimicrob Agents Chemother, 2010):
Activity calls are given as the source filed them. The calls are words filed in the database; no cut-off is given here.

Legend:
[1] = Half life in human; format: ADME, organism-based; settings: in vivo
[2] = system: Influenza A virus; assay: Antimicrobial activity against Influenza A virus (A/Puerto Rico/8/34(H1N1)) infected in BALB/c mouse assessed as increase in mouse survival at 0.095 mg/kg, itn administered for 7 days before infection; format: functional, organism-based; parameters: dose 0.095 mg/kg; settings: A/Puerto Rico/8/1934(H1N1)
[3] = system: Influenza A virus; assay: Antimicrobial activity against Influenza A virus (A/Puerto Rico/8/34(H1N1)) infected in BALB/c mouse assessed as increase in mouse survival at 0.18 mg/kg, itn administered for 7 days before infection; format: functional, organism-based; parameters: dose 0.18 mg/kg; settings: A/Puerto Rico/8/1934(H1N1)
[4] = system: Influenza A virus; assay: Antimicrobial activity against Influenza A virus (A/Puerto Rico/8/34(H1N1)) infected in BALB/c mouse assessed as increase in mouse survival at 0.37 mg/kg, itn administered for 7 days before infection; format: functional, organism-based; parameters: dose 0.37 mg/kg; settings: A/Puerto Rico/8/1934(H1N1)
In short: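 Single intranasal dose in saline (50 μl) given to anesthetized female BALB/c mice 7 days before intranasal infection with A/PR/8/34 at 500 PFU, n = 12. Survival was checked daily to day 20. Groups were compared with saline controls by Kaplan-Meier and log-rank test, with Bonferroni adjustment where needed.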

[5] = system: Influenza A virus; assay: Antimicrobial activity against Influenza A virus (A/Puerto Rico/8/34(H1N1)) infected in BALB/c mouse assessed as increase in mouse survival at 0.71 mg/kg, itn administered for 7 days before infection; format: functional, organism-based; parameters: dose 0.71 mg/kg; settings: A/Puerto Rico/8/1934(H1N1)
[6] = system: Influenza A virus; assay: Antimicrobial activity against Influenza A virus (A/Puerto Rico/8/34(H1N1)) infected in BALB/c mouse assessed as increase in mouse survival at 0.085 mg/kg, itn administered for 7 days before infection; format: functional, organism-based; parameters: dose 0.085 mg/kg; settings: A/Puerto Rico/8/1934(H1N1)
[7] = system: Influenza A virus; assay: Antimicrobial activity against Influenza A virus (A/Puerto Rico/8/34(H1N1)) infected in BALB/c mouse assessed as increase in mouse survival at 0.25 mg/kg, itn administered for 7 days before infection; format: functional, organism-based; parameters: dose 0.25 mg/kg; settings: A/Puerto Rico/8/1934(H1N1)
[8] = system: Influenza A virus; assay: Antimicrobial activity against Influenza A virus (A/Puerto Rico/8/34(H1N1)) infected in BALB/c mouse assessed as increase in mouse survival at 0.76 mg/kg, itn administered for 7 days before infection; format: functional, organism-based; parameters: dose 0.76 mg/kg; settings: A/Puerto Rico/8/1934(H1N1)
[9] = system: Influenza B virus; assay: Antimicrobial activity against Influenza B virus (B/Hong Kong/05/1972)infected in BALB/c mouse assessed as increase in mouse survival at 0.076 mg/kg, itn administered for 7 days before infection; format: functional, organism-based; parameters: dose 0.076 mg/kg
[10] = system: Influenza B virus; assay: Antimicrobial activity against Influenza B virus (B/Hong Kong/05/1972) infected in BALB/c mouse assessed as increase in mouse survival at 0.23 mg/kg, itn administered for 7 days before infection; format: functional, organism-based; parameters: dose 0.23 mg/kg
[11] = system: Influenza B virus; assay: Antimicrobial activity against Influenza B virus (B/Hong Kong/05/1972) infected in BALB/c mouse assessed as increase in mouse survival at 0.71 mg/kg, itn administered for 7 days before infection; format: functional, organism-based; parameters: dose 0.71 mg/kg
[12] = system: Influenza A virus; assay: Antimicrobial activity against Influenza A virus (A/Puerto Rico/8/34(H1N1)) infected in BALB/c mouse assessed as increase in mouse survival at 0.017 mg/kg, itn administered 11 hrs post infection for 5 days […] infection; format: functional, organism-based; parameters: dose 0.017 mg/kg; settings: A/Puerto Rico/8/1934(H1N1)
In short: (§1)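 Female BALB/c mice (5–6 weeks) infected intranasally with A/PR/8/34 at 100 PFU, n = 10 per group. Each mouse got one intranasal dose at 11 hpi plus oral doses twice daily from 11 hpi to 120 hpi. Drug went by one route and saline by the other, all in saline vehicle. Survival was followed daily to day 20 and analysed by Kaplan-Meier with a log-rank test against the saline group.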

[13] = system: Influenza A virus; assay: Antimicrobial activity against Influenza A virus (A/Puerto Rico/8/34(H1N1)) infected in BALB/c mouse assessed as reduction in viral titer in lung at 0.027 mg/kg, itn after 11 hrs post infection; format: functional, organism-based; parameters: dose 0.027 mg/kg; settings: A/Puerto Rico/8/1934(H1N1), TDE = time-dependent effect
In short: (§2)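 BALB/c mice infected intranasally with A/PR/8/34 at 30 PFU. Oral drug was given twice daily from 11 hpi with intranasal saline at 11 hpi, or a single intranasal dose at 11 hpi with oral saline on the same schedule. Lungs (n = 3) were harvested at 35, 59 and 83 hpi. Titers were measured by MDCK plaque assay, log10 PFU/lungs.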

[14] = system: Influenza B virus; assay: Antimicrobial activity against Influenza B virus (B/Malaysia/2506/2004) infected itn dosed Mustela putorius furo assessed as nasal viral titer treated after 4 hrs post infection measured after 1 day; format: functional, organism-based
In short: (§3)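 Ferrets (600–800 g), seronegative by hemagglutination inhibition, anaesthetized with ketamine/xylazine and infected with B/Malaysia/2506/2004, 1,000 PFU/100 μl. From 4 hpi they received either a single intranasal dose (saline, 0.05 or 0.5 μmol/kg) or 25 mg/kg oral twice daily. Nasal wash titers measured by MDCK plaque assay on days 1, 2 and 3, log10 PFU/ml (n = 5). Undetectable samples entered at the lower limit of detection.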

[15] = system: Influenza B virus; assay: Antimicrobial activity against Influenza B virus (B/Malaysia/2506/2004) infected itn dosed Mustela putorius furo assessed as nasal viral titer treated after 4 hrs post infection measured after 2 days; format: functional, organism-based; in short: as §3
[16] = system: Influenza B virus; assay: Antimicrobial activity against Influenza B virus (B/Malaysia/2506/2004) infected itn dosed Mustela putorius furo assessed as nasal viral titer treated after 4 hrs post infection measured after 3 days; format: functional, organism-based; in short: as §3
[17] = system: Influenza A virus; assay: Antimicrobial activity against Influenza A virus (A/Puerto Rico/8/34(H1N1)) infected in BALB/c mouse assessed as reduction in viral titer in lung at 0.24 mg/kg, itn administered 11 hrs post infection measured after 35 hrs post infection; format: functional, organism-based; parameters: dose 0.24 mg/kg; settings: A/Puerto Rico/8/1934(H1N1)
In short: (§4)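 BALB/c mice infected intranasally with A/PR/8/34 at 30 PFU. Intranasal dosing at 0.5 μmol/kg began at 11 hpi, either repeated twice daily or given once followed by twice-daily saline. Lungs (n = 3) were taken at 35, 59 and 83 hpi and homogenized. Titers were measured by MDCK plaque assay as log10 PFU/lungs. Two-way ANOVA and Dunnett test were applied.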

[18] = system: Influenza A virus; assay: Antimicrobial activity against Influenza A virus (A/Puerto Rico/8/34(H1N1)) infected in BALB/c mouse assessed as reduction in viral titer in lung at 0.24 mg/kg, itn administered 11 hrs post infection measured after 59 hrs post infection; format: functional, organism-based; parameters: dose 0.24 mg/kg; settings: A/Puerto Rico/8/1934(H1N1); in short: as §4
[19] = system: Influenza A virus; assay: Antimicrobial activity against Influenza A virus (A/Puerto Rico/8/34(H1N1)) infected in BALB/c mouse assessed as reduction in viral titer in lung at 0.24 mg/kg, itn administered 11 hrs post infection measured after 83 hrs post infection; format: functional, organism-based; parameters: dose 0.24 mg/kg; settings: A/Puerto Rico/8/1934(H1N1); in short: as §4
[20] = system: Influenza A virus; assay: Antimicrobial activity against oseltamivir-sensitive influenza A virus (A/Yokohama/67/2006 (H1N1)) clone 1 infected in BALB/c mouse assessed as reduction in viral titer in lung at 0.080 mg/kg, itn administered 13 hrs post infection measured after 37 hrs post infection; format: functional, organism-based; parameters: dose 0.08 mg/kg
In short: (§5)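 Female BALB/c mice infected intranasally with A/Yokohama/67/2006 clone 1. From 13 hpi they received either a single intranasal dose (0.057 or 0.17 μmol/kg) or 1.0 or 10 mg/kg oral twice daily. Lung titers measured at 37, 61 and 85 hpi by MDCK plaque assay, log10 PFU/lungs (n = 3). Detection limit 2.4.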

[21] = system: Influenza A virus; assay: Antimicrobial activity against oseltamivir-sensitive influenza A virus (A/Yokohama/67/2006 (H1N1)) clone 1 infected in BALB/c mouse assessed as reduction in viral titer in lung at 0.080 mg/kg, itn administered 13 hrs post infection measured after 61 hrs post infection; format: functional, organism-based; parameters: dose 0.08 mg/kg; in short: as §5
[22] = system: Influenza A virus; assay: Antimicrobial activity against oseltamivir-sensitive influenza A virus (A/Yokohama/67/2006 (H1N1)) clone 1 infected in BALB/c mouse assessed as reduction in viral titer in lung at 0.080 mg/kg, itn administered post 13 hrs infection measured after 85 hrs post infection; format: functional, organism-based; parameters: dose 0.08 mg/kg; in short: as §5
[23] = system: Influenza A virus; assay: Antimicrobial activity against Influenza A virus (A/Puerto Rico/8/34(H1N1)) infected in BALB/c mouse assessed as reduction in viral titer in lung at 0.080 mg/kg, itn after 11 hrs post infection; format: functional, organism-based; parameters: dose 0.08 mg/kg; settings: A/Puerto Rico/8/1934(H1N1), TDE = time-dependent effect; in short: as §2
[24] = system: Influenza A virus; assay: Antimicrobial activity against Influenza A virus (A/Puerto Rico/8/34(H1N1)) infected in BALB/c mouse assessed as increase in mouse survival at 0.17 mg/kg, itn for 7 days post infection; format: functional, organism-based; parameters: dose 0.17 mg/kg; settings: A/Puerto Rico/8/1934(H1N1)
[25] = system: Influenza A virus; assay: Antimicrobial activity against Influenza A virus (A/Puerto Rico/8/34(H1N1)) infected in BALB/c mouse assessed as increase in mouse survival at 0.17 mg/kg, itn for 4 days post infection; format: functional, organism-based; parameters: dose 0.17 mg/kg; settings: A/Puerto Rico/8/1934(H1N1)
[26] = system: Influenza A virus; assay: Antimicrobial activity against Influenza A virus (A/Puerto Rico/8/34(H1N1)) infected in BALB/c mouse assessed as increase in mouse survival at 0.17 mg/kg, itn for 1 day post infection; format: functional, organism-based; parameters: dose 0.17 mg/kg; settings: A/Puerto Rico/8/1934(H1N1)
[27] = system: Influenza A virus; assay: Antimicrobial activity against Influenza A virus (A/Puerto Rico/8/34(H1N1)) infected in BALB/c mouse assessed as increase in mouse survival at 0.17 mg/kg, itn for 12 hrs post infection; format: functional, organism-based; parameters: dose 0.17 mg/kg; settings: A/Puerto Rico/8/1934(H1N1)
[28] = system: Influenza A virus; assay: Antimicrobial activity against Influenza A virus (A/Puerto Rico/8/34(H1N1)) infected in BALB/c mouse assessed as increase in mouse survival at 0.017 mg/kg, itn administered 11 hrs post infection for 5 days […] infection measured on day 20; format: functional, A/Puerto Rico/8/1934(H1N1); in short: as §1
[29] = system: Influenza B virus; assay: Antimicrobial activity against Influenza B virus (B/Hong Kong/05/1972) infected in BALB/c mouse assessed as increase in mouse survival at 0.23 mg/kg, itn administered for 7 days before infection measured at day 20; format: functional

CC(=O)N[C@H]1[C@H]([C@H](O)[C@H](O)CO)OC(C(=O)O)=C[C@@H]1N=C(N)N [ZANAMIVIR]
half-life [1]: 2.8 h

CCCCCCCC(=O)OC[C@@H](O)[C@@H](OC)[C@@H]1OC(C(=O)O)=C[C@H](NC(=N)N)[C@H]1NC(C)=O [LANINAMIVIR OCTANOATE]
Activity [2]: Active | Activity [3]: Active | Activity [4]: Active | Activity [5]: Active | Activity [6]: Active | Activity [7]: Active | Activity [8]: Active | Activity [9]: Active | Activity [10]: Active | Activity [11]: Active | Activity [12]: Active | Activity [13]: tde | Activity [14]: Dose-dependent effect | Activity [15]: Dose-dependent effect | Activity [16]: Dose-dependent effect | Activity [17]: Active | Activity [18]: Active | Activity [19]: Active | Activity [20]: Active | Activity [21]: Active | Activity [22]: Active | Activity [23]: tde | Activity [24]: Active | Activity [25]: Active | Activity [26]: Active | Activity [27]: Active | Activity [28]: 30% | Activity [29]: 82%
